Laboratory results taken from ChEMBL document CHEMBL3352767, “Antibacterial ilicicolinic acids C and D and ilicicolinal from Neonectria discophora SNB-CN63 isolated from a termite nest” (J Nat Prod, 2015).
In brackets after ≈: the same amount, converted by molar mass.

Key:
Trichophyton rubrum = assay: Antimicrobial activity against Trichophyton rubrum SNB-TR1 after 5 days; assay type: functional; settings: SNB-TR1, 120 h
Method in brief: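 MIC against the dermatophyte T. rubrum, with itraconazole as the reference drug.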

Aspergillus fumigatus = assay: Antimicrobial activity against Aspergillus fumigatus SNB-AF1 after 24 hrs; settings: SNB-AF1, 24 h
KB = assay: Cytotoxicity activity against human KB cells; assay type: functional, cell-based
Method in brief: (§1)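 IC50 in μM against KB (nasopharyngeal epidermoid carcinoma) and MRC5 (normal fetal lung) cells, with taxotere as the positive control.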

MRC5 = assay: Cytotoxicity activity against human MRC5 cells; assay type: cell-based; method in brief: as §1
Candida albicans = assay: Antimicrobial activity against Candida albicans ATCC 10231 after 24 hrs; settings: ATCC 10231, 24 h
Candida parapsilosis = assay: Antimicrobial activity against Candida parapsilosis ATCC 22019 after 24 hrs; settings: Lodderomyces parapsilosis, ATCC 22019, 24 h
Escherichia coli = assay: Antimicrobial activity against Escherichia coli ATCC 25922 after 24 hrs; assay type: functional
[1] = Selectivity index, ratio of IC50 for human MRC5 cells to IC50 for Escherichia coli ATCC 25922
[2] = Selectivity index, ratio of IC50 for human MRC5 cells to IC50 for Candida parapsilosis ATCC 22019
[3] = Selectivity index, ratio of IC50 for human MRC5 cells to IC50 for Aspergillus […] SNB-AF1
Staphylococcus aureus = assay: Antimicrobial activity against Staphylococcus aureus ATCC 29213 after 24 hrs; assay type: functional; settings: ATCC 29213, 24 h
[4] = Selectivity index, ratio of IC50 for human MRC5 cells to IC50 for Trichophyton rubrum SNB-TR1
[5] = Selectivity index, ratio of IC50 for human MRC5 cells to IC50 for Candida albicans ATCC 10231
[6] = Selectivity index, ratio of IC50 for human MRC5 cells to IC50 for Staphylococcus aureus ATCC 29213
[7] = Cytotoxicity activity against human MDA435 cells; settings: MDA-MB-435

CCC(C)n1ncn(-c2ccc(N3CCN(c4ccc(OCC5COC(Cn6cncn6)(c6ccc(Cl)cc6Cl)O5)cc4)CC3)cc2)c1=O (configuration not stated) [ITRACONAZOLE]
MIC (Trichophyton rubrum): 0.03 µg/mL (≈ 0.0425 µM)
MIC (Aspergillus fumigatus): 0.5 µg/mL (≈ 0.709 µM)

CC(=O)O[C@@]12CO[C@@H]1C[C@H](O)[C@@]1(C)C(=O)[C@H](O)C3=C(C)[C@@H](OC(=O)[C@H](O)[C@@H](NC(=O)OC(C)(C)C)c4ccccc4)C[C@@](O)([C@@H](OC(=O)c4ccccc4)[C@H]21)C3(C)C [DOCETAXEL]
IC50 (KB): 0.0002 µM
IC50 (MRC5): 0.0005 µM

OC(Cn1cncn1)(Cn1cncn1)c1ccc(F)cc1F [FLUCONAZOLE]
MIC (Candida albicans): 4 µg/mL (≈ 13.1 µM)
MIC (Candida parapsilosis): 4 µg/mL (≈ 13.1 µM)

CC(C)=CCC/C(C)=C/CC/C(C)=C/Cc1c(O)c(Cl)c(C)c(C(=O)O)c1O
MIC (Candida albicans): 16 µg/mL (≈ 39.3 µM)
IC50 (KB): 36.6 µM
MIC (Trichophyton rubrum): 8 µg/mL (≈ 19.7 µM)
MIC (Candida parapsilosis): 16 µg/mL (≈ 39.3 µM)
MIC (Escherichia coli; ATCC 25922, 24 h): 1 µg/mL (≈ 2.46 µM)
MIC (Aspergillus fumigatus): 64 µg/mL (≈ 157 µM)
selectivity ratio [1]: 8
selectivity ratio [2]: 0.5
IC50 (MRC5): 19.7 µM
Selectivity Index [3]: 0.1
MIC (Staphylococcus aureus): 4 µg/mL (≈ 9.83 µM)
Selectivity Index [4]: 1
selectivity ratio [5]: 0.5
selectivity ratio [6]: 2
IC50 [7]: 15.1 µM

GENTAMICIN
MIC (Escherichia coli): 8 µg/mL

Cc1onc(-c2ccccc2)c1C(=O)N[C@@H]1C(=O)N2[C@@H]1SC(C)(C)[C@@H]2C(=O)O [OXACILLIN]
MIC (Staphylococcus aureus): 0.5 µg/mL (≈ 1.25 µM)

CC(C)=CCCC(C)(O)CCC/C(C)=C/Cc1c(O)c(Cl)c(C)c(C(=O)O)c1O (configuration not stated)
MIC (Candida albicans): 32 µg/mL (≈ 75.3 µM)
IC50 (KB): 28.4 µM
MIC (Trichophyton rubrum): 4 µg/mL (≈ 9.41 µM)
MIC (Candida parapsilosis): 32 µg/mL (≈ 75.3 µM)
MIC (Escherichia coli; ATCC 25922, 24 h): 8 µg/mL (≈ 18.8 µM)
MIC (Aspergillus fumigatus): 32 µg/mL (≈ 75.3 µM)
selectivity ratio [1]: 0.7
selectivity ratio [2]: 0.2
IC50 (MRC5): 13.7 µM
Selectivity Index [3]: 0.2
MIC (Staphylococcus aureus): 32 µg/mL (≈ 75.3 µM)
Selectivity Index [4]: 1.5
selectivity ratio [5]: 0.2
selectivity ratio [6]: 0.2
IC50 [7]: 4.9 µM

C/C(=C\Cc1c(O)c(Cl)c(C)c(C(=O)O)c1O)CC/C=C(\C)CCCC(C)(C)O
MIC (Candida albicans): 16 µg/mL (≈ 37.7 µM)
IC50 (KB): 47.3 µM
MIC (Trichophyton rubrum): 32 µg/mL (≈ 75.3 µM)
MIC (Candida parapsilosis): 16 µg/mL (≈ 37.7 µM)
MIC (Escherichia coli; ATCC 25922, 24 h): 8 µg/mL (≈ 18.8 µM)
MIC (Aspergillus fumigatus): 128 µg/mL (≈ 301 µM)
selectivity ratio [1]: 3.3
selectivity ratio [2]: 1.6
IC50 (MRC5): 62.1 µM
Selectivity Index [3]: 0.2
MIC (Staphylococcus aureus): 32 µg/mL (≈ 75.3 µM)
Selectivity Index [4]: 0.8
selectivity ratio [5]: 1.6
selectivity ratio [6]: 0.8
IC50 [7]: 42.4 µM

CC(C)=CCC/C(C)=C/CCC(C)(O)C1Cc2c(O)c(C=O)c(C)c(Cl)c2O1 (configuration not stated)
MIC (Candida albicans): 128 µg/mL (≈ 315 µM)
IC50 (KB): 16.5 µM
MIC (Trichophyton rubrum): 128 µg/mL (≈ 315 µM)
MIC (Candida parapsilosis): 128 µg/mL (≈ 315 µM)
MIC (Escherichia coli; ATCC 25922, 24 h): 64 µg/mL (≈ 157 µM)
MIC (Aspergillus fumigatus): > 128 µg/mL
IC50 (MRC5): 15.1 µM
MIC (Staphylococcus aureus): 128 µg/mL (≈ 315 µM)
IC50 [7]: 16.4 µM
